These results are taken from ChEMBL document CHEMBL4334439, “Discovery, Optimization, and Target Identification of Novel Potent Broad-Spectrum Antiviral Inhibitors” (J Med Chem, 2019).

One may read the EC50 as the midpoint of the concentration-response curve. A lower EC50 goes with greater potency.

For the assay, the system named is Hepatitis C virus. Nature of the assay: Antiviral activity against HCV JFH-1 harboring K78E/E2-G451R/NS3-M260K/NS5A-T462I mutant infected in human Huh7.5.1 cells after 2 days by renilla luciferase reporter gene assay. It is filed as functional, organism-based, Hepacivirus hominis. The following applies: JFH-1, Huh-7.5.1, 48 h. The method, boiled down:
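Renilla luciferase reporter HCVcc (hRluc inserted in NS5A, aa 399/400) came from electroporated Huh7.5.1 supernatant. Virus plus serially diluted compound (top 30 or 6 μM) was added to Huh7.5.1 cells (1×10^4/well) and luminescence read. EC50 is 50% luminescence reduction.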
A general note: Reporter assays use an easily measured gene product as a stand-in for the process of interest.

Compound `CC(C)OC(=O)[C@H](C)N[P@](=O)(OC[C@H]1O[C@@H](n2ccc(=O)[nH]c2=O)[C@](C)(F)[C@@H]1O)Oc1ccccc1` [SOFOSBUVIR] returned a half-maximal effective concentration (EC50) of 170 nM.
